This is a sample that favours compounds with a hit; in the whole collection about 3.5% have one here.
PglD inh = PglD (C. jejuni) enzyme inhibition. purified PglD enzyme, DTNB colorimetric CoA detection. inhibition, % at 12.5 µM. 360,000 tested, 0.098% active. AID 602405; in the data active = inhibition above about 16%, passing the limit was not always enough; inconclusive = no clear call, values can overlap the other calls
FN deposition inh = fibronectin deposition inhibition; AH1F fibroblasts, Alexa488-fibronectin deposition fluorescence, overnight; inhibition, % at 12.6 µM; 350,000 tested, 0.086% active; AID 743247;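 active = mean inhibition across replicates of 30% or more, regardless of how many single replicates reach that level; inconclusive = mean under 30% yet at least half of replicates reach 30%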;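 also: positive control wells lacked labelled fibronectin entirely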
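Material: AH1F fibroblast monolayer depositing Alexa488-labelled fibronectin into matrix | Input: 10000 AH1F cells/well | Medium: DMEM plus 2% serum, read in PBS | Reagent: Alexa488-fibronectin, 24 nM final in well | Compound dosing: One dose per compound, pinned | Schedule: 1 h adhesion, overnight exposure | Measured by: Fluorescence at 485 nm excitation, 525 nm emission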
Env fusion inh = HIV envelope-mediated fusion inhibition; HeLa-JRFL Env/CEM21 cell fusion, luciferase; 360,000 tested, 1.1% active; inhibition, % at 12.3 µM;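 active = mean replicate inhibition score of at least 50 and every replicate individually at or above 50; inconclusive = only one of the two criteria met; inactive = mean below 50 and not all replicates reaching 50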;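 also: 0% = plate neutral controls and 100% = maraviroc near 300 nM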
rRNA inh HTS = inhibits bacterial ribosomal RNA function over humanized ribosomes. E. coli WT GFP vs humanized-ribosome RFP mutants, fluorescence, 24 h; hits give low values; DMSO median 0, no signal -100. GFP signal change (wild-type ribosome), % (concentration not given with the values). 350,000 tested, 1.6% active;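 active = significant combined selectivity score with lowered wild-type GFP, culture density cut under 30%, mutant RFP and density less affected; inactive = any of these conditions unmet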
PGC1a acetyl inh = lowers PGC1a acetylation signal in U2OS cells; 350,000 tested, 0.17% active; inhibition, % at 15.6 µM; AID 651687; AlphaScreen anti-acetyl-lysine; with virally co-expressed GCN5 acetyltransferase;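 active = every replicate shows inhibition of at least 40%; inconclusive = mean inhibition at least 40% but some replicate below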;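 also: 0% = neutral control wells and 100% = positive control wells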
DENV2 CPE = DENV2-induced cell death inhibition | DENV2-infected cells, cytopathic effect rescue, plate reader | CPE inhibition, % at 9.99 µM | 350,000 tested, 1.7% active | AID 651640; in the data active = CPE inhibition above about 20%, passing the limit was not always enough; inconclusive = no clear call, values can overlap the other calls; tested in BHK-21 cells;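 also: 0% = median of neutral control wells and 100% = median of positive control wells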
Numbers without * were called inactive; ? = inconclusive; nt = not tested or not shown; [ ] = another dose, or the depositor's remark.

SMILES | PglD inh | FN deposition inh | Env fusion inh | rRNA inh HTS | PGC1a acetyl inh | DENV2 CPE
NC(=O)CSc1nnc(Cn2cnc3ccccc32)o1 | nt | 5.5 | -16.1 | 14.0 | -6.1 | 9.8
COc1ccc(F)cc1C(=O)C1CCCN(Cc2cn(C)c3ccccc23)C1 (stereo not given) | 2.3 | -2.7 | 40.6 | -31.1* | -8.8 | -6.2
C[C@@H]1CCCCO[C@@H](CN(C)C(=O)CCC(F)(F)F)[C@H](C)CN([C@H](C)CO)C(=O)c2cc(NS(=O)(=O)c3ccc(F)cc3)ccc2O1 | 0.2 | 2.2 | -77.2[16.7 µM] | -2.3 | -17.8 | -4.5
COc1ccccc1CN1C[C@@H]2C[C@@H](C3=Cc4cc(Cl)ccc4OC3)N3CCC[C@@]23C1=O | nt | -5.2 | 66.6* | -51.5 | nt | 0.5
COc1ccc(NC(=O)N(C)C[C@H]2OCCCC[C@@H](C)Oc3ccc(NC(=O)Nc4ccc(C(F)(F)F)cc4)cc3C(=O)N([C@@H](C)CO)C[C@H]2C)cc1 | -0.1 | nt | 23.0[16.7 µM] | 5.5 | 10.7 | 18.5
CC(=O)OC1CC(c2cc(C(C)(C)C)c(O)c(C(C)(C)C)c2)=NO1 (stereo not given) | nt | 9.0 | -14.4 | -21.0* | 0.8 | -2.0
CN(Cc1ccccc1)C(=O)c1[nH]cnc1C(=O)NCc1ccc(CNC(=O)OC(C)(C)C)cc1 | 2.3 | 4.5 | 16.9 | -12.3 | nt | -18.9
Cc1c(C(=O)Nc2ccc(OCc3ccccc3)cc2)cccc1[N+](=O)[O-] | -1.7 | -10.5 | -65.0 | nt | -8.9 | nt
COC(=O)N1CCCCC1c1cc(C(=O)Nc2ccc(OC)cc2C)no1 (stereo not given) | 2.4 | 7.7 | 2.4 | 6.3 | 19.0 | 50.6*
Cc1noc(C)c1NC(=O)Nc1cccc2c1O[C@H](CN(C)Cc1ccc(C(F)(F)F)cc1)[C@H](C)CN([C@@H](C)CO)C2=O | 1.6 | nt | -23.9[16.7 µM] | 0.1 | -3.9 | 20.8*
Clc1cc(Br)ccc1OCCOCCN1CCOCC1 | -4.0 | nt | nt | nt | 1.3 | nt
O=C(NCCCN1CCOCC1)[C@H]1[C@H](CO)[C@H]2Cn3c(cccc3=O)[C@@H]1N2C(=O)NC1CCCC1 | 1.0 | -4.3 | 11.7[16.7 µM] | 2.7 | nt | -7.5
O=C(Cn1cnc2sc3c(c2c1=O)CCCC3)NCC(=O)Nc1ccccc1F | 0.7 | -5.4 | -0.9 | 4.6 | 0.6 | 3.1
O=C1Nc2c(Cl)cc(Cl)cc2C12Nc1ccccc1S2 (stereo not given) | nt | -1.5 | 55.5* | nt | nt | -3.6
Cc1ccc(S(=O)(=O)N(C)C[C@H]2OCCCC[C@H](C)Oc3ccc(NC(=O)Nc4ccc5c(c4)OCO5)cc3C(=O)N([C@H](C)CO)C[C@H]2C)cc1 | 4.6 | -5.9 | -17.5[16.7 µM] | -6.4 | 4.7 | 2.9
O=C(Cc1cccnc1)N[C@@H]1CC[C@@H](CCn2cc(Cc3ccccc3)nn2)O[C@H]1CO | 0.6 | nt | 6.8[16.7 µM] | 1.8 | 1.1 | 5.1
CC(=O)N(C)C[C@@H]1OCc2ccccc2-c2c(n(C)c3ccccc23)C(=O)N([C@H](C)CO)C[C@H]1C | 0.4 | -6.2 | nt | 0.4 | 4.9 | -6.7
COc1ccc(/C=C2\SC(=S)N(CCCC(=O)N3CCOCC3)C2=O)cc1 | -13.1 | nt | -199.3 | -11.6 | nt | 3.9
CCCNC(=O)C[C@H]1CC[C@H]2[C@@H](COC[C@@H](O)CN2C(=O)Nc2ccccc2OC)O1 | -3.0 | 0.9 | nt | 3.8 | -2.4 | 43.9*
O=C1CS/C(=N/N=C/c2ccncc2)N1 | 2.1 | -6.6 | 3.9 | 5.5 | 2.5 | 5.1
O=C(Nc1ccc(Cl)cc1)Nc1nnc(CSCc2ccc(Cl)cc2)s1 | nt | 0.4 | 71.4* | nt | -1.3 | -1.0
O=C(C[C@@H]1CC[C@H]2[C@@H](COC[C@@H](O)CN2C(=O)c2ccccc2)O1)Nc1ccc(-c2ccccc2)cc1 | 1.5 | -7.4 | nt | -17.2 | 15.3 | 48.3*
COc1cccc(S(=O)(=O)Nc2ccc3c(c2)C(=O)N(C)[C@H]2CC[C@H](CC(=O)O)O[C@H]2CO3)c1 | -1.6 | -10.0 | -14.1[16.7 µM] | 2.1 | 4.0 | -5.9
O=C(NNc1ccc([N+](=O)[O-])cn1)Nc1ccc(N=Nc2ccccc2)cc1 | 0.9 | -12.9 | -19.3 | -4.1* | -0.8 | 7.5
CC(C)Cn1c(N)c(C(=O)COC(=O)/C=C/c2cccs2)c(=O)n(C)c1=O | nt | -5.3 | -14.9 | -23.1* | 9.6 | -0.2
SMILES | PglD inh | FN deposition inh | Env fusion inh | rRNA inh HTS | PGC1a acetyl inh | DENV2 CPE
Cc1ccc(C)c(-n2cc(CNCCCn3cccn3)c(-c3ccccc3)n2)c1 | -9.9 | 0.4 | 69.4* | -0.4 | -0.9 | 5.8
COc1ccc(N2CCN(C(=O)C3CCC(Cn4c(=S)[nH]c5ccccc5c4=O)CC3)CC2)cc1 (stereo not given) | -2.2 | 3.0 | 73.8* | nt | nt | nt
CC(C)NC(=O)N(C)C[C@@H]1Oc2cc(C#CC(C)(C)O)ccc2S(=O)(=O)N([C@H](C)CO)C[C@H]1C | 3.3 | 2.6 | -6.4[16.7 µM] | 4.6 | -5.2 | 4.9
S=c1[nH]nc(-c2ccc3ccccc3n2)n1-c1ccc(Cl)cc1 | 9.8 | -1.2 | -14.8 | nt | 0.8 | nt
COc1ccc(-n2nc(C#N)c(Cl)cc2=O)cc1 | nt | 9.8 | -209.8 | -43.1* | 89.9* | 0.7
C[C@@H]1CCCCO[C@@H](CN(C)C(=O)Cc2ccccc2)[C@H](C)CN([C@@H](C)CO)C(=O)c2cc(NS(C)(=O)=O)ccc2O1 | nt | -3.2 | -19.6[16.7 µM] | 0.2 | -2.9 | nt
O=[N+]([O-])c1cccnc1N1CCN(c2ccc(F)cc2)CC1 | nt | -4.5 | 13.0 | -32.5* | -2.5 | nt
C[C@@H]1CN([C@@H](C)CO)C(=O)c2cc(NC(=O)c3ccccc3)ccc2O[C@@H](C)CCCCO[C@@H]1CN(C)Cc1ccc2c(c1)OCO2 | 3.1 | nt | -97.3[16.7 µM] | -0.7 | 5.8 | 2.3
C=CC[C@H](CC(=O)N(CCO)Cc1ccccc1)C(=O)NC[C@H](OC(=O)[C@@H](CC=C)Cc1ccc(F)cc1)c1ccccc1 | 4.0 | -7.6 | 68.2* | 6.7 | 5.7 | 8.6
O=C(Nc1ccc(Cl)c(C(F)(F)F)c1)c1ccncc1 | 0.5 | -3.1 | -1.4 | -7.1 | 6.3 | 5.2
C[C@@H]1CN([C@@H](C)CO)S(=O)(=O)c2ccc(/C=C/c3ccccc3)cc2O[C@@H]1CN(C)CC1CC1 | 2.0 | 5.1 | 13.4[16.7 µM] | 3.4 | -24.8 | 5.7
Cc1ccc(OCC(=O)Nc2ccccc2N2CCCC2)c(C)c1 | nt | 11.5 | -20.3 | -27.1* | nt | -3.4
CC(C)C[C@H](NC(=O)OC(C)(C)C)C(=O)NCC1CCC(C(=O)N[C@@H](Cc2ccccc2)C(=O)O)CC1 (stereo not given in full) | -2.7 | 6.5 | 14.8 | 5.7 | -0.5 | -1.9
CC(C)NC(=O)N1CC(=O)N2[C@H](C1)[C@H](c1ccc(/C=C/c3ccccc3)cc1)[C@@H]2CO | nt | -9.2 | nt | 7.0 | -5.4 | 5.7
COc1ccc(N2CCN(C(=O)Nc3ccccc3Cl)CC2)cc1 | nt | -1.0 | 16.9 | -22.9* | -3.0 | -1.5
O=C(CN1CCOCC1)NCC[C@H]1CC[C@H](NC(=O)Cc2ccccn2)[C@@H](CO)O1 | 1.6 | -7.6 | 11.9[16.7 µM] | 1.1 | 10.3 | 24.4*
O=S(=O)(Cc1ccccc1)N1CC2(C1)[C@H](c1ccccc1)[C@H](CO)N2CC1CCCC1 | nt | -2.7 | nt | -15.9 | nt | nt
C[C@@H]1CN([C@@H](C)CO)S(=O)(=O)c2ccc(-c3cncnc3)cc2O[C@@H]1CN(C)C(=O)Cc1ccccc1 | 0.2 | nt | -25.7[16.7 µM] | 3.8 | 6.6 | 2.1

Bioassay records: PubChem, Broad Institute
